Measurements taken from paper PMC4545412 (Planta medica, 2015).
Read-outs that look alike come from different tables or passages of the source.

How the values were obtained:
[1] = system: Plasmodium falciparum Dd2; assay: Antimalarial bioassay, 72 h parasite growth assay; format: cell-based; details: DD2, read-out: P. falciparum IC50
Method in brief: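 72 h growth assay of test compounds on the drug-resistant Dd2 strain of Plasmodium falciparum, following an earlier protocol with minor modifications. Artemisinin was the positive control.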

NF-κB p65 subunit = NF-κB p65 subunit (Homo sapiens, UniProt Q04206); assay: Enzyme-based ELISA NF-κB; format: biochemical
[2] = system: human colon cancer (HT-29) cell line; assay: Cytotoxicity assay against HT-29 human colon cancer cells; details: for HT-29 ED50: HT-29 human colon cancer cells, > 20 µM considered inactive
[3] = system: human colon cancer (HT-29) cell line
[4] = system: Candida albicans (ATCC 18804); assay: Antifungal bioassay, growth of the pathogenic yeast; format: cell-based; details: ATCC18804, read-out: growth inhibition of C. albicans cells
P. falciparum strain 3D7 = details: read-out: IC50, in vitro antimalarial activity; cited from earlier work
Plasmodium falciparum = details: cited from earlier work
[5] = read-out: NF-κB (p65) IC50, enzyme-based ELISA, > 20 µM considered inactive

NF-κB p65 subunit, sequence (Q04206 whole entry): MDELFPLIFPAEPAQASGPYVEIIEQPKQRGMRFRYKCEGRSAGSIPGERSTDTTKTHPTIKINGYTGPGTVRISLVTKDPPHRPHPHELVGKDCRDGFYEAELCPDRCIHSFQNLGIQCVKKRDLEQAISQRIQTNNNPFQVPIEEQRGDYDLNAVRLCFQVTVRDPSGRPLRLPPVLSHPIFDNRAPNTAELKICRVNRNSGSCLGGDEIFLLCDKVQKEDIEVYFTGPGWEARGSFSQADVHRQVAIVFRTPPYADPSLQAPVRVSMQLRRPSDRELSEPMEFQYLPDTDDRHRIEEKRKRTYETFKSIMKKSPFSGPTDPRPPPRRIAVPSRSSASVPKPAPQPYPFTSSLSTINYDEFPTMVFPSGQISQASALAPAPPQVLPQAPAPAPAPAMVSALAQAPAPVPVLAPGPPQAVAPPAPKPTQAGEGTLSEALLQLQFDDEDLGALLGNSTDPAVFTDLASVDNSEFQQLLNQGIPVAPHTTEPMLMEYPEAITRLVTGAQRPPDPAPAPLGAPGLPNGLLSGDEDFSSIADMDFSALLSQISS

| Compound | IC50 (NF-κB p65 subunit; [5]) | HT-29 ED50 [2] | further results |
| --- | --- | --- | --- |
| C[C@@H]1CC[C@H]2[C@@H](C)C(=O)O[C@@H]3O[C@@]4(C)CC[C@@H]1[C@]32OO4 [Artemisinin, reference compound] | – | – | IC50 [1]: 0.7 nM |
| C=C(C)C1CCC2(CO)CCC3(C)C(CCC4C5(C)CCC(OC(=O)/C=C/c6ccc(O)cc6)C(C)(CO)C5CCC43C)C12 (stereo not drawn) [Compound 1, 3-O-(E)-p-coumaroyl-23-hydroxybetulin] | > 20 µM | > 20 µM | – |
| C=C(C)C1CCC2(CO)CCC3(C)C(CCC4C5(C)CCC(OC(=O)/C=C/c6ccc(O)cc6)C(C)(CO)C5CCC43C)C12 (stereo not drawn) [Compound 2, 3-O-(E)-p-coumaroyl-23-hydroxy-3-epi-betulin] | > 20 µM | 13.2 µM | cytotoxic effect against HT-29 cells (in words) ([2]; HT-29 cells): marginal cytotoxic effects |
| C=C(C)C1CCC2(CO)CCC3(C)C(CCC4C5(C)CCC(OC(=O)/C=C\c6ccc(O)cc6)C(C)(CO)C5CCC43C)C12 (stereo not drawn) [Compound 3, 3-O-(Z)-p-coumaroyl-23-hydroxy-3-epi-betulin] | > 20 µM | 3.3 µM | – |
| C=C(C)C1CCC2(CO)CCC3(C)C(CCC4C5(C)CCC(O)C(C)(COC(=O)/C=C/c6ccc(O)cc6)C5CCC43C)C12 (stereo not drawn) [Compound 4, 23-O-(E)-p-coumaroyl-23-hydroxybetulin] | > 20 µM | > 20 µM | – |
| C=C(C)C1CCC2(CO)CCC3(C)C(CCC4C5(C)CCC(O)C(C)(COC(=O)/C=C\c6ccc(O)cc6)C5CCC43C)C12 (stereo not drawn) [Compound 5, 23-O-(Z)-p-coumaroyl-23-hydroxybetulin] | > 20 µM | 18.4 µM | cytotoxic effect against HT-29 cells (in words) [3]: marginal cytotoxic effects |
| C=C(C)[C@@H]1CC[C@]2(CO)CC[C@]3(C)[C@H](CC[C@@H]4[C@@]5(C)CC[C@H](O)C(C)(C)[C@@H]5CC[C@]43C)[C@@H]12 [Compound 6, betulin] | – | > 20 µM | IC50 (NF-κB p65 subunit): > 20 µM; IC50 [1]: > 10000 nM |
| C=C(C)[C@@H]1CC[C@]2(COC(C)=O)CC[C@]3(C)[C@H](CC[C@@H]4[C@@]5(C)CC[C@H](OC(C)=O)C(C)(C)[C@@H]5CC[C@]43C)[C@@H]12 [Compound 8, 3,28-O-diacetylbetulin] | > 20 µM | > 20 µM | – |
| C=C(C)[C@@H]1CC[C@]2(CO)CC[C@]3(C)[C@H](CC[C@@H]4[C@@]5(C)CC[C@H](O)[C@@](C)(CO)[C@@H]5CC[C@]43C)[C@@H]12 [Compound 9, 23-hydroxybetulin] | 4 µM | > 20 µM | – |
| CC(=O)O[C@H]1C(=O)[C@@]2(C)[C@H]([C@H](OC(=O)c3ccccc3)[C@]3(O)C[C@H](OC(=O)[C@H](O)[C@@H](NC(=O)c4ccccc4)c4ccccc4)C(C)=C1C3(C)C)[C@]1(OC(C)=O)CO[C@@H]1C[C@@H]2O [Paclitaxel, reference compound] | – | 0.001 µM | – |
| C[C@@H]1[C@H](O)[C@@H](C)/C=C/C=C/C=C/C=C/C=C/C=C/C=C/[C@H](O[C@@H]2O[C@H](C)[C@@H](O)[C@H](N)[C@@H]2O)C[C@@H]2O[C@](O)(C[C@@H](O)C[C@@H](O)[C@H](O)CC[C@@H](O)C[C@@H](O)CC(=O)O[C@H]1C)C[C@H](O)[C@H]2C(=O)O [amphotericin B] | – | – | inhibition at 200 µg/mL [4]: 100% |
| C=C(C)[C@@H]1CC[C@]2(C(=O)OC)CC[C@]3(C)[C@H](CC[C@@H]4[C@@]5(C)CC[C@H](O)C(C)(C)[C@@H]5CC[C@]43C)[C@@H]12 [its methylate] | – | – | IC50 (P. falciparum strain 3D7): 7 µM |
| N-3-benzoyldihydrocyclomicrophylline F [Compound 7] | > 20 µM | 1.9 µM | – |
| O-tigloylcyclovirobuxeine-B | – | – | IC50, in vitro antiplasmodial activity (Plasmodium falciparum): 0.46 µg/mL; IC50 (Plasmodium falciparum; read-out: IC50, in vitro antiplasmodial activity): 920 nM |
